Measured values reported in ChEMBL document CHEMBL1127800, “Asimin, asiminacin, and asiminecin: novel highly cytotoxic asimicin isomers from Asimina triloba” (J Med Chem, 1994).
In brackets after ≈: the same amount, converted by molar mass.

Columns and labels:
[1] = Tested for cytotoxicity by using brine shrimp lethality test; assay type: organism-based; settings: artemia, in vivo
A549 = assay: Tested in vitro for cytotoxicity against A-549 lung cancer cells; assay type: functional; settings: Homo sapiens, read-out: ED50 (the source's name)
Procedure, shortened: (§1)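 Seven-day in vitro cytotoxicity assay in human tumour cell lines (A-549 lung carcinoma, MCF-7 breast carcinoma, HT-29 colon carcinoma), run by standard protocols; adriamycin tested alongside.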

HT-29 = assay: Tested in vitro for cytotoxicity against H-29 colon cancer cells; assay type: functional; settings: Homo sapiens, read-out: ED50 (the source's name); procedure, shortened: as §1
MCF7 = assay: Tested in vitro for cytotoxicity against MCF-7 breast cancer cells; assay type: functional; settings: Homo sapiens, read-out: ED50 (the source's name); procedure, shortened: as §1

SMILES	LC50 [1] [µg/mL]	EC50 (A549) [µg/mL]	EC50 (HT-29) [µg/mL]	EC50 (MCF7) [µg/mL]
CCCCCCCCCC[C@@H](O)[C@H]1CC[C@H]([C@H]2CC[C@H]([C@H](O)CCCCCCCCC[C@@H](C)CCC3=C[C@H](C)OC3=O)O2)O1	4600 (≈ 7410 µM)			
CCCCCCCCCC[C@@H](C(C)=O)[C@H]1CC[C@H]([C@H]2CC[C@H]([C@@H](CCCC[C@H](CCCC[C@@H](C)CCC3=C[C@H](C)OC3=O)C(C)=O)C(C)=O)O2)O1	0.0057 (≈ 0.00797 µM)			
COc1cccc2c1C(=O)c1c(O)c3c(c(O)c1C2=O)C[C@@](O)(C(=O)CO)C[C@@H]3O[C@H]1C[C@H](N)[C@H](O)[C@H](C)O1 [DOXORUBICIN]	0.257 (≈ 0.473 µM)	0.000104 (≈ 0.000191 µM)	0.000153 (≈ 0.000281 µM)	0.0176 (≈ 0.0324 µM)
CCCCCC[C@H](O)CCC[C@@H](O)[C@H]1CC[C@H]([C@H]2CC[C@H]([C@H](O)CCCCCCCCC[C@@H](C)CCC3=C[C@H](C)OC3=O)O2)O1	0.0049 (≈ 0.00769 µM)			
CCCCCCCCCC[C@@H](O)[C@H]1CC[C@H]([C@H]2CC[C@H]([C@H](O)CCCCCCCCCC[C@H](O)CC3=C[C@H](C)OC3=O)O2)O1	0.0256 (≈ 0.0411 µM)	0.00843 (≈ 0.0135 µM)		0.852 (≈ 1.37 µM)
